# High-throughput results as filed in PubChem BioAssay.
# TNAP inh hiacc: blocks human TNAP under high phosphate acceptor concentration. P05186. purified TNAP, CDP-star luminescence, 1 M DEA. inhibition, % at 20 µM. 0.03% of 200,000 active. AID 1135;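 active means over 50% inhibition of tissue-nonspecific alkaline phosphatase at 20 µM in the single-dose screen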;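 further: plate controls were DMSO wells for no effect and EDTA-quenched wells as full inhibition for full effect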
# Target sequence (P05186 whole entry, looked up): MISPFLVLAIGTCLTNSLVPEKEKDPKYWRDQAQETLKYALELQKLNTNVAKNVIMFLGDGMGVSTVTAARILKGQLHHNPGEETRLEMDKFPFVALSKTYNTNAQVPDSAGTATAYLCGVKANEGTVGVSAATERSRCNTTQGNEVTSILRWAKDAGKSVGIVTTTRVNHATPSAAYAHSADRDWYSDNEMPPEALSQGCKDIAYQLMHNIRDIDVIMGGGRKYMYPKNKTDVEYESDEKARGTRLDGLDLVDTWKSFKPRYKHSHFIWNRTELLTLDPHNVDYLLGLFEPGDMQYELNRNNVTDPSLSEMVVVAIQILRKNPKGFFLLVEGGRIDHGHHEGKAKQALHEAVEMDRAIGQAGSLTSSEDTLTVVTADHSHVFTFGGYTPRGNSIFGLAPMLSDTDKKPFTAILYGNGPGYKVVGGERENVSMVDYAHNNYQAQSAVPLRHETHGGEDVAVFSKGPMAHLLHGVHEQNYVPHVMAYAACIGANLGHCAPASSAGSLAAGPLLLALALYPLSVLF
# HCT116 PTEN-null: PTEN-deleted cell growth suppression; HCT116 PTEN-null viability, CellTiter-Glo, 60 h; active compounds read low; viability, % at 10 µM; 1.2% of 140,000 active; AID 827;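 active means viability at or below a set limit, 4 SD under the median of all tested compounds, cut at about 3.7% in these data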;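 further: PTEN knockout HCT116 line with beta catenin targeted HCT116 as companion control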
# Lmaj promast: Leishmania major promastigote growth inhibition | inhibition, % at 10 µM | Leishmania major promastigotes, resazurin fluorescence viability | AID 1063 | 9% of 200,000 active; in the data active means inhibition above about 50%;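 further: promastigotes grown with compound for 44 hours at 28 °C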
# bCat KO growth: beta-catenin-lacking colon tumor cell growth suppression; HCT116 beta-catenin knockout viability, CellTiter-Glo, 60 h; active compounds read low; viability, % at 10 µM; 1.5% of 140,000 active;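 active means viability at or under a set limit, the compound median less 4 SD, cut at about 6% in these data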;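 further: 0% = Hyamine 1622 control at 20 µM and 100% = untreated cell control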
# TNAP inh no acc: inhibitors of human TNAP without phosphate acceptor. P05186. purified TNAP, CDP-star luminescence, 30 min. inhibition, % at 20 µM. 0.26% of 200,000 active. AID 1012;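 active means tissue-nonspecific alkaline phosphatase inhibition above about 50% at 20 µM in the single-dose screen, limit read from the data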;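 further: 0% = DMSO negative control and 100% = EDTA positive control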
# TNAP act hi DEA: activators of human TNAP at high phosphate acceptor concentration | purified TNAP, CDP-star luminescence, 1 M DEA, 30 min; active compounds read high; 0 = EDTA background, 1 = DMSO-only activity | 200,000 tested, under 10 active | activation factor at 20 µM | AID 1136 | P05186;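 active means activation factor at least 2 at 20 µM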
#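 Test system – human TNAP · Doses – 20 µM single point · Incubation – 30 min, room temperature · Signal – luminescent substrate turnover signal · Read-out basis – activation factor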
# The depositor's hits bear a star; x = no result shown. Shown are actives, neighbours in structure and some others; about 9.6% of the full set was active somewhere.
SMILES,TNAP inh hiacc,HCT116 PTEN-null,Lmaj promast,bCat KO growth,TNAP inh no acc,TNAP act hi DEA
Fc1ccc(Nc2nc(N3CCOCC3)c3ccccc3n2)cc1,-2,x,x,x,-10,1
Fc1cccc(F)c1CN1CCN(c2ncccn2)CC1,1,103,0,103,-9,1
Fc1cccc2sc(Nc3nnc(-c4ccccc4)o3)nc12,-5,17,83*,24,-238,1
O=C(/C=C1\SC(=O)N(CC(=O)Nc2ccc(F)cc2)C1=O)Nc1ccc(Cl)cc1,2,100,52*,92,2,1
CC(=O)OC1CSC2c3ccccc3C(=O)N2Cc2sccc21 (stereo unspecified),-1,x,4,x,-4,1
O=S(=O)(c1ccc2nc(-c3ccccc3)[nH]c2c1)N1CCN(c2ccc(Cl)cc2)CC1,-2,0.8*,33,0.9*,-5,1
C=CCC(CC=C)(NC(=O)c1cccc(C)c1)c1ccccc1,-2,88,68*,89,-12,1
CCCCC1CCC(C(=O)OCC(=O)Nc2ccc(S(N)(=O)=O)cc2)CC1 (stereo unspecified),-2,97,52*,95,7,1
CCOC(=O)c1sc2nc(CSc3ccccc3)nc(N3CCC(C(N)=O)CC3)c2c1C,4,x,27,x,8,1
COc1cc(C=NCC2OCCc3ccccc32)cc(OC)c1 (stereo unspecified),2,101,-5,88,-26,1
CCOC(=O)N/N=C\c1ccc([N+](=O)[O-])s1,5,x,39,x,-5,1
Cc1ccc2cc(CN(CCN3CCCC3)C(=O)Nc3ccc(F)cc3)c(=O)[nH]c2c1C,-6,20,73*,21,-11,1.1
Cc1cccc(N2CCN(S(=O)(=O)c3ccc(S(=O)(=O)N4CCCC4)cc3)CC2)c1C,1,77,-5,89,-10,1
CCCc1nc2oc3c(NCCN(C)C)ncnc3c2c2c1CCCC2,-7,1.8*,101*,2.0*,5,1.1
O=S(=O)(c1ccccc1)N1CCN(CC2CC3C=CC2C3)CC1 (stereo unspecified),-4,x,-3,x,-8,1
COc1ccc(-c2c[n+]3c4n2CCCCC4=C(c2ccccc2)C3)cc1,-4,3.5*,100*,3.8*,2,1
CC(=O)C1=C(C)NC(SCC(=O)c2ccc(Cl)c(Cl)c2)=C(C#N)C1c1ccco1 (stereo unspecified),1,x,78*,x,3,1
O=C(Nc1cnccn1)c1cccc(C(F)(F)F)c1,0,121,-4,113,-6,1
O=C(/C=C/c1cccc(Oc2ccccc2)c1)N1CCOCC1,1,x,-3,x,-4,1
Nc1c2c(nc3ccc(Br)cc13)N(c1ccccc1)CC2,-1,63,100*,76,-11,1
CCn1c(SCC(=O)c2c[nH]c3ccccc23)nc2cc(S(=O)(=O)N3CCOCC3)ccc21,-1,86,66*,86,-11,1
Cc1nn(-c2ccccc2)c(C)c1/C=N/NC(=O)c1cc(C23CC4CC(CC(C4)C2)C3)[nH]n1,-8,88,91*,91,73*,1.1
COc1ccccc1N1CCN(C(CNS(=O)(=O)c2cccs2)c2cccnc2)CC1 (stereo unspecified),-3,82,83*,82,-12,1
Clc1ccc(-n2ncc3c(NCCCn4ccnc4)ncnc32)cc1,-3,94,100*,89,6,1
Cc1ccc(-c2nnc(NC3CCCCC3)c3ccccc23)cc1S(=O)(=O)N1CCN(C)CC1,-7,54,96*,62,-3,1.1
SMILES,TNAP inh hiacc,HCT116 PTEN-null,Lmaj promast,bCat KO growth,TNAP inh no acc,TNAP act hi DEA
O=C(/C=C/c1ccccc1)NC(=S)NNC(=O)c1cccnc1,-3,72,55*,74,-2,1
CCOC(=O)c1c(NC(C)=O)sc2c(OCCN(CC)CC)c(Br)ccc12,-1,x,100*,x,-8,1
COC(=O)c1ccc2c(c1)S(=O)(=O)NC(=NCc1ccco1)S2,-2,90,96*,94,-6,1
Cc1cccc(NC(=O)c2ccc(N3CCCCC3)c([N+](=O)[O-])c2)n1,5,31,12,23,3,1
COc1ccc(OC)c(NC(=O)c2cc3c(Cl)nc4ccccc4c3s2)c1,-1,94,72*,97,-5,1
c1coc(CNc2ncnc3c2oc2ccccc23)c1,-2,88,20,81,-10,1
CC(C)n1cc(CN2CCCC(CO)(Cc3cccc(Cl)c3)C2)cn1 (stereo unspecified),2,x,87*,x,0,1
Cn1c(=Nc2ccc(N3CCOCC3)cc2)ccc2ccccc21,2,79,12,89,-4,1
CCCCN(C)CCCNC(=O)/C=C1\Sc2ccccc2NC1=O,-1,x,29,x,-12,1
c1ccc(-c2nc(N3CCCCCC3)nc(-n3ccnc3)n2)cc1,-4,29,96*,28,-2,1
CCOc1ccc(NC(=O)CN2C(=O)NC(CCSC)C2=O)cc1 (stereo unspecified),4,x,-4,x,-3,1
Cc1n(C)c2cc(Cl)ccc2[n+]1Cc1ccccc1,-3,x,-1,x,-5,1
Cc1ccc(C(c2c(C)nn(-c3ccccc3)c2N)c2c(C)nn(-c3ccccc3)c2N)cc1,-8,75,95*,82,-7,1.1
O=C(Nc1ccc(Cc2ccncc2)cc1)c1ccc(S(=O)(=O)N2CCCC2)cc1,-5,x,99*,x,-10,1.1
CCN1C(=O)/C(=C2/C=Cc3ccccc3N2C)OC1=S,5,15,-4,10,19,0.9
N=c1n(CCN2CCCCC2)c2ccccc2n1CC(O)c1cccc(Br)c1 (stereo unspecified),-11,11,100*,12,-13,1.1
COc1ccc(C(=O)Sc2ccc(Cl)cc2)cc1OC,0,77,54*,83,-5,1
CCC(CC)COC(=O)C(C#N)c1nc2ccccc2nc1N1CCN(CC)CC1 (stereo unspecified),2,43,100*,41,-3,1
CCOc1ccc(-c2n[nH]c(C(=O)NN)c2C)cc1,-7,92,-2,104,82*,1.1
Cc1nn(-c2ccccc2)c(C)c1/C=N/NC(=O)c1cc(C2CC2)[nH]n1,-6,99,-2,101,20,1.1
CC(=O)NC(CC(=O)NC12CC3CC(CC(C3)C1)C2)c1ccccc1 (stereo unspecified),-9,90,63*,89,-11,1.1
COc1ccc(N2CCN(CC(=O)Nc3c(C)cc(C)cc3C)CC2)cc1,-4,95,79*,97,-3,1
CC(C)CSc1n[nH]c(N)n1,-1,x,1,x,50*,1
